Assay outcomes deposited in PubChem BioAssay by Broad Institute.
F508del corr – F508del CFTR correction, initial screen, CFBE line, single point. CFBE cells, YFP halide quenching; stimulated with forskolin plus potentiator P3; % fluorescence drop versus neutral controls. activity (quench increase), % at 7.58 µM. actives 0.36% (n = 350,000). AID 720511, 2013;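 active = mean added fluorescence quench of at least 8% versus neutral control, with both replicates also reaching 8%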;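 also: cells transiently co-express mutant CFTR-F508del with the halide-sensitive YFP; corrector assay measuring rescue of mutant channel to the surface after 24 h compound exposure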
Ecoli rRNA inh – reduced GFP signal of wild-type E. coli, primary screen, bacterial rRNA inhibitor project, GFP/RFP fluorescence, OD600, single point; actives 1.6% (n = 350,000); GFP signal change (wild-type ribosome), % (no concentration beside the values); E. coli WT GFP vs humanized-ribosome RFP mutants, 24 h; stronger effect = lower value; DMSO median 0, no signal -100;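 active = significant combined selectivity score with lowered wild-type GFP, culture density cut under 30%, mutant RFP and density less affected; inactive = any of these conditions unmet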
SIRT5 inh – SIRT5 desuccinylase inhibitors, primary screen, biochemical, fluorescence imaging, single point, set 5. AID 652115, 2013. actives 1.1% (n = 330,000). inhibition, % at 15 µM. NAD-dependent protein deacylase sirtuin-5, mitochondrial (Homo sapiens), Q9NXA8. Purified SirT5, succinyl-peptide AMC, trypsin-coupled fluorescence; in the data active = inhibition above about 15%
Target sequence (Q9NXA8 whole entry, looked up): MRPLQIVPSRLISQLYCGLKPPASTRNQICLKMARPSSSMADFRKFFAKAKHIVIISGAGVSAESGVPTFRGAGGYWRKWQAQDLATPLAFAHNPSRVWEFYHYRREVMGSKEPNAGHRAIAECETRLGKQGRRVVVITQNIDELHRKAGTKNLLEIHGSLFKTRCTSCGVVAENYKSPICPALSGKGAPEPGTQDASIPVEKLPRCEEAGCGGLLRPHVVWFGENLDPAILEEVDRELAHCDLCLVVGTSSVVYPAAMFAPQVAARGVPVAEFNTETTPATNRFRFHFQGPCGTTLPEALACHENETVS
S100A4 inh HTS – inhibitors of S100A4-myosin IIA peptide binding, primary screen, biochemical, fluorescence polarization, TAMRA-MyoIIA peptide; inhibition, % at 10.7 µM; actives 0.14% (n = 360,000);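 active = mean inhibition of at least 70% across replicates, with every replicate also reaching that level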
Target sequence (P26447 whole entry, looked up): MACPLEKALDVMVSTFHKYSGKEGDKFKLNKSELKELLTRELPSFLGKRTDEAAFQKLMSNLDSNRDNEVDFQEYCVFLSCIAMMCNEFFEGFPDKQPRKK
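Material: S100A4 monomer protein | Medium: HEPES pH 7.2 with CaCl2, KCl, NaCl, DTT, Triton | Reagent: Labelled myosin peptide probe, 5 nM | Doses: One dose per compound | Times: 5 min incubation before reading | Benchmarks: Neutral control DMSO, positive control TFP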
ERAP1 inh – human ERAP1 aminopeptidase inhibitors, primary screen, biochemical, single point, plate reader; actives 0.15% (n = 340,000); Endoplasmic reticulum aminopeptidase 1 (Homo sapiens), Q9NZ08; AID 652197, 2013; inhibition, % at 10.7 µM; recombinant ERAP1, Leu-AMC fluorescence, 60 min;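 active = mean replicate inhibition of at least 30%, or all replicates individually reaching that 30% level; inactive = mean below 30% and not every replicate reaching it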;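 also: 0% = neutral control wells and 100% = L-leucinethiol positive control wells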
* hit, by the source's call; · = no result shown. Compounds with a hit are over-represented: about 3.1% of the library has one in this group of screens.

SMILES	F508del corr	Ecoli rRNA inh	SIRT5 inh	S100A4 inh HTS	ERAP1 inh
CC(C)NC(=O)N1CC(=O)N2[C@H](CO)[C@@H](c3ccc(/C=C/c4ccccc4)cc3)[C@@H]2C1	-2.3	-2.4	0.8	-3.6	1.3
CCCn1nnnc1NCc1cccc(OC)c1OCC	-4.1	-3.0	1.8	-9.9	·
CC(=O)N(C)C[C@H]1Oc2ncc(-c3ccccc3C)cc2C(=O)N([C@H](C)CO)C[C@@H]1C	3.9	2.2	1.2	1.9	0.1
C[C@H](CO)N1C[C@H](C)[C@H](CN(C)Cc2cncnc2)Oc2cc(C#CC3CCCC3)ccc2S1(=O)=O	6.2	-1.8	17.5*	3.1	0.3
C[C@@H]1CN([C@@H](C)CO)C(=O)c2cc(-c3ccc(F)cc3)cnc2O[C@H]1CN(C)CC1CCCC1	-0.1	7.9	-2.3	4.3	0.0
Cc1cc(NC(=O)CSc2nccn2-c2cccc(C)c2C)no1	1.0	-27.9*	5.2	0.0	-2.1
C/C=C/c1ccc2c(c1)O[C@@H](CN(C)C(=O)NC1CCCCC1)[C@@H](C)CN([C@H](C)CO)S2(=O)=O	7.6	-12.3	3.3	-0.3	-1.9
C[C@@H]1CN([C@@H](C)CO)C(=O)c2cc(C3=CCCCC3)cnc2O[C@H]1CN(C)C(=O)c1ccncc1	-3.1	2.6	-0.5	3.8	2.7
COc1cc2cc(C(=O)NCCc3c[nH]c4ccccc34)c(N)nc2cc1OC	-2.8	-31.1*	-3.0	-11.6	·
C[C@@H]1CN([C@H](C)CO)C(=O)c2cc(NC(=O)Nc3ccc(F)cc3)ccc2O[C@@H]1CN(C)Cc1ccncc1	1.8	-2.2	2.9	3.3	-0.5
COc1ccccc1-c1nc2c3ccccc3nc(=S)n2[nH]1	4.7	-27.3*	-2.6	-3.2	-1.6
O=C(COc1ccccc1)N1c2ccccc2Sc2ccccc21	-4.7	-33.5*	-1.6	-5.3	-0.4
C[C@H]1CN([C@@H](C)CO)C(=O)Cc2cc(NC(=O)Nc3ccc(F)cc3)ccc2O[C@H]1CN(C)C(=O)Nc1ccc(F)cc1	-0.6	2.0	15.7*	7.1	2.9
CCOC(=O)CSC1=C(C#N)C(c2ccccc2OC)CC(=O)N1 (stereo not given)	0.6	5.4	·	23.2	5.4
CCCNC(=O)C[C@@H]1CC[C@H]2[C@H](COc3ccc(NC(=O)Nc4c(C)noc4C)cc3C(=O)N2C)O1	-2.3	0.5	-5.8	-47.2	1.5
O=C(Nc1ccccc1F)N1C[C@@H]2[C@H](c3ccccc31)[C@@H](CO)N2C(=O)C1CCCC1	0.3	3.1	3.0	129.5*	0.4
Cc1nn(Cc2ccc(C(=O)NN)cc2)c(C)c1Cl	-1.0	-11.4	-3.3	-0.2	4.3
N#C[C@H]1[C@@H](c2ccccc2-c2cccc(F)c2)[C@@H](CO)N1C(=O)C1CC1	1.9	-4.8	-2.4	-1.7	0.5
COCCn1c(-c2ccc(-c3ccc([N+](=O)[O-])cc3Br)o2)nc2c1c(=O)[nH]c(=O)n2CC(C)C	2.6	0.8	15.5*	-1.3	-3.8
S=c1[nH]nc(-c2ccc(Br)cc2)n1-c1ccc2c(c1)OCCO2	3.1	-14.4*	-3.3	-0.5	-0.8
COc1cc(=O)[nH]c(SC(C)C(=O)Nc2nc3c(s2)CCCC3)n1 (stereo not given)	-0.3	-2.6	-3.2	-3.6	-1.0
C[C@H]1CN([C@@H](C)CO)C(=O)CCCn2nncc2CO[C@@H]1CN(C)C(=O)Nc1ccc(C(F)(F)F)cc1	-0.5	-60.2	0.3	-5.3	1.4
Cc1ccc(-c2ccc(CN3C(C(C)C)C(=O)N(Cc4cn(CCC5OCCO5)nn4)CCS3(=O)=O)cc2)c(C)c1 (stereo not given)	0.0	6.1	25.5*	0.4	·
CCCNC(=O)C[C@@H]1CC[C@H]2[C@@H](COc3ccc(NC(=O)c4cc(C)on4)cc3C(=O)N2C)O1	-1.1	2.1	-0.5	-2.0	-0.5
COc1ccc(S(=O)(=O)N(C)C[C@@H]2Oc3c(NS(=O)(=O)c4ccc(C)cc4)cccc3C(=O)N([C@H](C)CO)C[C@H]2C)cc1	2.4	-2.0	0.3	3.0	-0.3
SMILES	F508del corr	Ecoli rRNA inh	SIRT5 inh	S100A4 inh HTS	ERAP1 inh
Cc1ccc(S(=O)(=O)Oc2ccc(/C=N/N=C3/NC(=O)C(CC(=O)O)S3)cc2)cc1 (stereo not given)	1.0	-2.9	28.4*	-1.7	9.5
COc1ccc2c3c(n(C)c2c1)[C@@H](CO)N(Cc1ccncc1)CC31CCN(C(=O)NC(C)C)CC1	-1.7	1.6	-1.5	-8.9	7.8
CCOC(=O)N1CCC(N(CCOC)C(=O)Nc2ccc(Cl)cc2)CC1	0.7	-16.2*	-0.7	1.8	-3.7
O=C1CN(S(=O)(=O)c2ccccc2)c2ccccc2N1	-2.4	-18.1	-6.2	5.8	-1.4
COc1cc(C=C2C(=O)C=CC2=O)ccc1O	-3.2	11.1	28.0*	0.4	53.5*
Cc1ccc2nc(SCC(=O)NCc3ccc(S(N)(=O)=O)cc3)[nH]c2c1	2.4	-1.0	-0.4	-3.3	3.3
COc1ccc(CC(=O)NC(c2ccccc2)c2ccc(C)cc2)c(OC)c1 (stereo not given)	8.0*	2.6	-5.8	-1.9	-5.4
C[C@H]1CN([C@@H](C)CO)C(=O)Cc2cc(NS(=O)(=O)c3cccs3)ccc2O[C@@H]1CN(C)S(=O)(=O)c1ccc(Cl)cc1	2.1	-3.8	-2.1	-1.9	3.2
C[C@H](CO)N1C[C@H](C)[C@H](CN(C)Cc2ccc(Cl)c(Cl)c2)Oc2ccc(NC(=O)C3CCCCC3)cc2CC1=O	10.0*	-0.2	6.8	3.8	-0.1
Cc1ccc(C2NC(=O)c3[nH]nc(-c4ccccc4)c32)cc1 (stereo not given)	3.6	-18.6*	-6.5	-2.7	5.3
COc1cccc(S(=O)(=O)N2CC[C@@H]3[C@H](CO)Nc4ccc(-c5ccc(C#N)cc5)cc4[C@@H]32)c1	-2.7	-2.2	·	·	·
Cc1cc(F)ccc1S(=O)(=O)Nc1ccccc1C(=O)NCc1cccnc1	-0.8	-23.6*	-6.9	-5.3	-0.6
O=C1CC(N2CCN(Cc3ccccc3)CC2)C(=O)N1 (stereo not given)	1.7	9.9	-2.7	-3.5	1.4
COc1ccc(S(=O)(=O)Nc2ccc3c(c2)CC(=O)N([C@H](C)CO)C[C@@H](C)[C@@H](CN(C)Cc2ccc(Oc4ccccc4)cc2)O3)cc1	3.8	2.6	16.1*	-14.2	1.6
CCOc1ccc(N(CC(=O)NCc2cccnc2)S(=O)(=O)c2ccc(F)cc2)cc1	1.0	1.2	-3.8	2.2	0.3
CC(C)c1ccccc1OCC(=O)Nc1ccc2[nH]ncc2c1	-1.2	-22.3	18.3*	-1.4	-3.9
C[C@@H]1CN([C@H](C)CO)C(=O)c2cc(N(C)C)ccc2O[C@@H]1CN(C)C(=O)Nc1ccc(F)cc1	1.1	3.8	-3.4	0.8	-1.1
CCCN1C[C@@H](C)[C@H](OC)CN(C)C(=O)c2cc(NC(=O)Nc3c(C)noc3C)ccc2OC[C@H]1C	0.7	1.3	0.5	-0.4	-1.8
